Values joined by “and” are separate entries in the source; they are usually repeats but may differ in a detail not shown here. Equal entries are not always repeated. Active and inactive are the calls of the source.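 The calls were made as follows, unless noted: active = viability loss from added drug above about 55%, and viability with drug at most 40%, in both replicates (limit read from the data, passing the limit was not always enough); inconclusive = both conditions met in only one replicate; inactive = neither replicate meets both conditions.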
Columns and labels:
[1] = reducers of endogenous Her2 protein level, primary screen, SKBR3 breast tumor cells, AlphaScreen, ATP viability (AID 461;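 active = Her2 level under about 52% in both replicate screens, with viability over 70% of control, limit read from the data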;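 as to Her2 level: lower value means less Her2 protein in the cells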;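 as to viability: percent of carrier control wells set as 100% viability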); details: 18-24 h, measured here: SKBR3 viability, ATP luminescence, at 10 µM
[2] = biological target: Receptor tyrosine-protein kinase erbB-2 (Homo sapiens) (UniProt P04626); assay: as above; details: 18-24 h, at 10 µM, stronger effect = lower value
[3] = SK-BR-3 cell growth inhibitors, pilot screen, 24 h, human (AID 572;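 active = viability at or below 10% of carrier control in both of two separate runs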;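 also: compound exposure lasted between 18 and 24 h rather than exactly 24 h; 100% = carrier-treated control wells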); details: SK-BR-3 viability, CellTiter-Glo luminescence, at 10 µM, stronger effect = lower value
[4] = HUVEC growth inhibition – cell-based, human, primary screen (AID 575;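 active = viability at or below 30% in both replicate assays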;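 also: 100% = median of untreated cell wells with 0.1% DMSO on each plate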); details: HUVEC proliferation, CellTiter-Glo luminescence, 72 h; at 10 µM; stronger effect = lower value
Method in brief: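 material = primary HUVEC, no more than 12 passages | input = 1250 cells per well | controls = vehicle and MePR control wells | measured by = CTG luminescence | times = 72 h compound incubation | format = collagen-coated 384-well format | read-out = % viability vs DMSO wells | doses = single 10 µM dose, 0.1% DMSO, from 5x medium stock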

[5] = growth inhibitors of H69AR lung tumor, primary screen, human, duplicate replicates (AID 580;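 active = viability at or under a set limit in both replicates, limit being median viability minus 3 SD, cut at about 48% in these data, passing the limit was not always enough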;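 also: 100% = mean luminescence of untreated wells and 0% = no signal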); details: H69AR lung tumor cells viability, ATP luminescence, 72 h; at 10 µM; stronger effect = lower value
[6] = reversal of MRP1-mediated doxorubicin resistance, pilot screen, H69AR cells, doxorubicin co-treatment (AID 601); details: CellTiter-Glo, 72 h, at 10 µM; for differential viability (reversal): stronger effect = higher value
[7] = 384-well plate pilot, post-Golgi transport modulator project, inhibition of yeast transport mutant growth (AID 636; in the data active = inhibition above about 31%); details: absorbance 615 nm, about 18 h, stronger effect = higher value
[8] = growth suppression of yeast trafficking mutant, preliminary HTS, modulators of trafficking downstream of Golgi apparatus project, 1536-format plate, OD 615 nm (AID 637; in the data active = inhibition above about 30%); details: yeast transport mutant growth, absorbance 615 nm, 18 h; stronger effect = higher value
[9] = H69AR cells + 2 uM doxorubicin, measured here: viability with 2 uM doxorubicin, stronger effect = lower value
[10] = H69AR cells, compound alone cytotoxicity

Chain of Receptor tyrosine-protein kinase erbB-2 (Homo sapiens) (P04626 whole entry, looked up): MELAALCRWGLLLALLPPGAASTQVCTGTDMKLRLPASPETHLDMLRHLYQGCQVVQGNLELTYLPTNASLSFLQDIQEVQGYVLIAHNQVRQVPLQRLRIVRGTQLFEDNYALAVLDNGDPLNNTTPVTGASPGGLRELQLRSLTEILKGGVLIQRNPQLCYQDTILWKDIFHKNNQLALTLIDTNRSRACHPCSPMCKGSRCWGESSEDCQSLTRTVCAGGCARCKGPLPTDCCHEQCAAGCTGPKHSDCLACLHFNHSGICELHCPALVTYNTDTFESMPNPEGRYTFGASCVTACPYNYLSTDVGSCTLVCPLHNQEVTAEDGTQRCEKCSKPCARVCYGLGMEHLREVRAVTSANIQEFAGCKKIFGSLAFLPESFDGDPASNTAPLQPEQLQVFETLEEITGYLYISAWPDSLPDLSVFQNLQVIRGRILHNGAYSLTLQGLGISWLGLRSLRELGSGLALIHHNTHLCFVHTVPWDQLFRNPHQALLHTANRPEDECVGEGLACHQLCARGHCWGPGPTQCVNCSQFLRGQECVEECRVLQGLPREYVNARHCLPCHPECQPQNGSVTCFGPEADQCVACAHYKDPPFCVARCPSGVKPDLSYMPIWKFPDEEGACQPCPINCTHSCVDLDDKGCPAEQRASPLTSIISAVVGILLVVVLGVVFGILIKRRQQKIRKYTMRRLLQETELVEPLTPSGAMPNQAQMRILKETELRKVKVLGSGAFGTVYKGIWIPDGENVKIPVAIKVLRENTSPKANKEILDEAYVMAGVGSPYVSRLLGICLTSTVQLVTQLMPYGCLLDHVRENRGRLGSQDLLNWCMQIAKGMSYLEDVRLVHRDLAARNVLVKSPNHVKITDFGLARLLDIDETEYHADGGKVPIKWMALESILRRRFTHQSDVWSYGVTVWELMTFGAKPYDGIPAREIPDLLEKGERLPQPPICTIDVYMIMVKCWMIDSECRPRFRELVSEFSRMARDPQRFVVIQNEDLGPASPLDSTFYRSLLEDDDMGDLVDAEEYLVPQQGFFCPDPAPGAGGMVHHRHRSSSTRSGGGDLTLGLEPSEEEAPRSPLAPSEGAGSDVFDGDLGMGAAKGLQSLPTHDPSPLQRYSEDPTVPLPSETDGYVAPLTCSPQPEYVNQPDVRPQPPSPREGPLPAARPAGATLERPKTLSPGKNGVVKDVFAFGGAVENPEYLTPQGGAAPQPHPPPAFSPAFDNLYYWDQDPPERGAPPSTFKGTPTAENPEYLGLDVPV

With `COc1ccc(-c2noc(-c3ccccc3C(=O)NCc3ccco3)n2)cc1` the viability [1] was 93%, the Her2 level [2] was 104% (inactive) and the viability [3] was 93% (inactive). The viability [4] was 107% (inactive), the viability [5] was 82.8% (inactive) and the differential viability (reversal) ([6]; H69AR cells + 2 uM doxorubicin) was -12.1% (inactive). For the same compound, the viability [6, 9] was 94.9%, the viability [6, 10] was 82.8% and the inhibition [7] was -3.12% (inactive). The inhibition [8] was -5.24% (inactive).
In the case of `Nc1ccc(C(=O)O)c(O)c1`, the viability [1] is reported as 100%, the Her2 level [2] is reported as 113% (inactive) and the viability [3] is reported as 100% (inactive) and 130% (inactive). For the same compound, the viability [4] was 105% (inactive) and 87.5% (inactive), the viability [5] was 78.2% (inactive) and 90.7% (inactive) and the differential viability (reversal) ([6]; H69AR cells + 2 uM doxorubicin) was -28.9% (inactive) and 6.59% (inactive). The viability [6, 9] was 107% and 84.1%, the viability [6, 10] was 78.2% and 90.7% and the inhibition [7] was -1.82% (inactive). The inhibition [8] was 15.8% (inactive).
In the case of `Cc1ccc(-c2nn(-c3ccccc3)cc2CN(Cc2ccccc2)C(=O)CCC(=O)O)o1`, the viability [1] is reported as 100%, the Her2 level [2] is reported as 94% (inactive) and the viability [3] is reported as 100% (inactive). For the same compound, the viability [4] was 86.5% (inactive), the viability [5] was 85.7% (inactive) and the differential viability (reversal) ([6]; H69AR cells + 2 uM doxorubicin) was 8.97% (inactive). The viability [6, 9] was 76.7%, the viability [6, 10] was 85.7% and the inhibition [7] was -5.07% (inactive). For the same compound, the inhibition [8] was 3.02% (inactive).
For `Cc1ccsc1C(C(=O)NC1CCCCC1)N(C(=O)Cc1cccs1)C1CC1` (stereo not given), the viability [1] was 97.5%, the Her2 level [2] was 125% (inactive) and the viability [3] was 97.5% (inactive). For the same compound, the viability [4] was 89.2% (inactive), the viability [5] was 86.4% (inactive) and the differential viability (reversal) ([6]; H69AR cells + 2 uM doxorubicin) was 9.3% (inactive). For the same compound, the viability [6, 9] was 77.1%, the viability [6, 10] was 86.4% and the inhibition [7] was -4.87% (inactive). For the same compound, the inhibition [8] was -4% (inactive).
In the case of `Cc1c(C(=O)NCc2cccnc2)sc2ncn(CC(=O)N3CCCCC3C)c(=O)c12` (stereo not given), the viability [1] is reported as 98%, the Her2 level [2] is reported as 88.5% (inactive) and the viability [3] is reported as 98% (inactive). For the same compound, the viability [4] was 102% (inactive), the viability [5] was 97% (inactive) and the differential viability (reversal) ([6]; H69AR cells + 2 uM doxorubicin) was 1.24% (inactive). The viability [6, 9] was 95.8%, the viability [6, 10] was 97% and the inhibition [7] was -0.79% (inactive). The inhibition [8] was 1.61% (inactive).
For `Cc1cccc2cc(CN(CC3CCCO3)C(=O)c3cnccn3)c(=O)[nH]c12` (stereo not given), the viability [1] was 116%, the Her2 level [2] was 105% (inactive) and the viability [3] was 116% (inactive). The viability [4] was 96.9% (inactive), the viability [5] was 85.1% (inactive) and the differential viability (reversal) ([6]; H69AR cells + 2 uM doxorubicin) was -2.77% (inactive). For the same compound, the viability [6, 9] was 87.9%, the viability [6, 10] was 85.1% and the inhibition [7] was -1.43% (inactive). For the same compound, the inhibition [8] was -0.67% (inactive).
For `Nc1sccc1C(=O)c1ccccc1`, the viability [1] was 85.5%, the Her2 level [2] was 118% (inactive) and the viability [3] was 85.5% (inactive). The viability [4] was 82.6% (inactive), the viability [5] was 88.5% (inactive) and the differential viability (reversal) ([6]; H69AR cells + 2 uM doxorubicin) was -2.76% (inactive). The viability [6, 9] was 91.2%, the viability [6, 10] was 88.5% and the inhibition [7] was -1.87% (inactive). The inhibition [8] was -0.16% (inactive).
With `COc1cc(-c2nn3c(-c4cccnc4)nnc3s2)cc(OC)c1OC` the viability [1] was 101%, the Her2 level [2] was 98.5% (inactive) and the viability [3] was 101% (inactive). The viability [4] was 90.3% (inactive), the viability [5] was 92.6% (inactive) and the differential viability (reversal) ([6]; H69AR cells + 2 uM doxorubicin) was 6.8% (inactive). The viability [6, 9] was 85.8%, the viability [6, 10] was 92.6% and the inhibition [7] was -4.87% (inactive). The inhibition [8] was -4.35% (inactive).
For `Cc1cc2cc(CN(CCCN3CCOCC3)C(=O)NC3CCCCC3)c(=O)[nH]c2cc1C`, the viability [1] was 73.5%, the Her2 level [2] was 83% (inactive) and the viability [3] was 73.5% (inactive). The viability [4] was 70.2% (inactive), the viability [5] was 82.8% (inactive) and the differential viability (reversal) ([6]; H69AR cells + 2 uM doxorubicin) was 6.29% (inactive). The viability [6, 9] was 76.5%, the viability [6, 10] was 82.8% and the inhibition [7] was -5.07% (inactive). For the same compound, the inhibition [8] was -2.26% (inactive).
In the case of `O=c1c2ccccc2nnn1CSc1nnc2sc3ccccc3n12`, the viability [1] is reported as 95%, the Her2 level [2] is reported as 64% (inactive) and the viability [3] is reported as 95% (inactive). The viability [4] was 92.8% (inactive), the viability [5] was 77.5% (inactive) and the differential viability (reversal) ([6]; H69AR cells + 2 uM doxorubicin) was 9.79% (inactive). The viability [6, 9] was 67.7%, the viability [6, 10] was 77.5% and the inhibition [7] was -9.04% (inactive). The inhibition [8] was -1.43% (inactive).
In the case of `O=S1(=O)CC(N2CCOCC2)c2ccccc21` (stereo not given), the viability [1] is reported as 95%, the Her2 level [2] is reported as 98% (inactive) and the viability [3] is reported as 95% (inactive). For the same compound, the viability [4] was 92.2% (inactive), the viability [5] was 103% (inactive) and the differential viability (reversal) ([6]; H69AR cells + 2 uM doxorubicin) was 4.56% (inactive). The viability [6, 9] was 98.1%, the viability [6, 10] was 103% and the inhibition [7] was 0.27% (inactive). The inhibition [8] was -9.52% (inactive).
For `O=C(Cn1cnc2c(nnn2Cc2ccccc2)c1=O)c1ccc(Cl)cc1`, the viability [1] was 93.5%, the Her2 level [2] was 110% (inactive) and the viability [3] was 93.5% (inactive). The viability [4] was 84.5% (inactive), the viability [5] was 97.1% (inactive) and the differential viability (reversal) ([6]; H69AR cells + 2 uM doxorubicin) was 8.5% (inactive). The viability [6, 9] was 88.6%, the viability [6, 10] was 97.1% and the inhibition [7] was -3.46% (inactive). The inhibition [8] was -0.17% (inactive).
For `COC(=O)c1ccc(CNC(=O)CSc2nc3sc(C)c(C)c3c(=O)n2C)o1`, the viability [1] was 93.5%, the Her2 level [2] was 102% (inactive) and the viability [3] was 93.5% (inactive). The viability [4] was 97.5% (inactive), the viability [5] was 98.5% (inactive) and the differential viability (reversal) ([6]; H69AR cells + 2 uM doxorubicin) was 15.5% (inactive). The viability [6, 9] was 82.9%, the viability [6, 10] was 98.5% and the inhibition [7] was 0.65% (inactive). For the same compound, the inhibition [8] was -4.33% (inactive).
With `CCC(=O)N1CCNC(=O)C1CC(=O)Nc1ccc(C)c(Cl)c1` (stereo not given) the viability [1] was 97%, the Her2 level [2] was 122% (inactive) and the viability [3] was 97% (inactive). For the same compound, the viability [4] was 94.2% (inactive), the viability [5] was 95.8% (inactive) and the differential viability (reversal) ([6]; H69AR cells + 2 uM doxorubicin) was 4.98% (inactive). The viability [6, 9] was 90.8%, the viability [6, 10] was 95.8% and the inhibition [7] was -2.8% (inactive). For the same compound, the inhibition [8] was -0.48% (inactive).

Source: PubChem BioAssay
